Data set [1] can be described thus: Concentration required to reduce HSV-1 KOS virus induced cytogenicity in primary rabbit kidney (PRK). In kind it is functional. The note with it: Oryctolagus cuniculus; read-out: ID50 (the source's name).
Data set [2] is described as follows: Concentration required to reduce [1,2-H]dUrd incorporation into DNA in n primary rabbit kidney (PRK). Type of data set: functional. Conditions: Oryctolagus cuniculus; read-out: ID50 (the source's name). A digest of the protocol:
(§1)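 PRK cell cultures (10^5 cells per well) were pulsed with 2'-deoxy[1',2'-3H]uridine (42 Ci/mmol) at 0.25 μCi, or 6 pmol, per well. Compound concentration cutting label incorporation into cellular DNA by 50% was taken as ID50.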

Data set [3] in a line: Concentration required to reduce virus HSV-2G induced cytogenicity in primary rabbit kidney (PRK). In kind it is functional. Conditions: Oryctolagus cuniculus; read-out: ID50 (the source's name).
A short description of data set [4]: Concentration required to reduce vaccinia virus induced cytogenicity in primary rabbit kidney (PRK). In kind it is functional. The note with it: Oryctolagus cuniculus; read-out: ID50 (the source's name).
Data set [5] can be described thus: Concentration required to reduce HSV-1 F virus induced cytogenicity in primary rabbit kidney (PRK). In kind it is functional. The note with it: Oryctolagus cuniculus; read-out: ID50 (the source's name).
A short description of data set [6]: Ratio of ID50 for [Me-H]dThd to ID50 for [1,2-H]dUrd. In kind it is functional. In short, it runs like this: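 The ratio is the ID50 for [Me-3H]dThd incorporation divided by the ID50 for [1',2'-3H]dUrd incorporation into PRK cell DNA. Each ID50 is the concentration giving 50% reduction of incorporation. The ratio is treated as a parameter for selective in vivo thymidylate synthetase inhibition.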

A short description of data set [7]: Concentration required to reduce HSV-1 McIntyre virus induced cytogenicity in primary rabbit kidney (PRK). Conditions: Oryctolagus cuniculus, read-out: ID50 (the source's name). In kind it is functional.
A short description of data set [8]: Concentration required to reduce HV2 196 virus induced cytogenicity in primary rabbit kidney (PRK). Type of data set: functional. Conditions: Oryctolagus cuniculus; read-out: ID50 (the source's name).
The nature of data set [9]: Minimum Cytotoxic concentration in primary rabbit kidney (PRK). In kind it is tissue-based, Oryctolagus cuniculus. Conditions: primary rabbit kidney (PRK) cells. A digest of the protocol: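 Primary rabbit kidney cell cultures, the same cells used for the virus cytopathogenicity assays, were exposed to the compound. Cytotoxicity was read as the lowest concentration causing a microscopically visible change in cell morphology.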

Data set [10] in a line: Concentration required to reduce HSV-2 Lyons virus induced cytogenicity in primary rabbit kidney (PRK). In kind it is functional. The note with it: Oryctolagus cuniculus; read-out: ID50 (the source's name).
Data set [11] in a line: Concentration required to reduce [Me-H]dThd incorporation into DNA in primary rabbit kidney (PRK). In kind it is functional. The note with it: Oryctolagus cuniculus, read-out: ID50 (the source's name). In short, it runs like this:
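[methyl-3H]dThd incorporation into DNA of primary rabbit kidney cell cultures was measured with test compound present. ID50 is the concentration reducing dThd incorporation into DNA by 50%.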

A short description of data set [12]: Concentration required to reduce virus HSV-2G induced cytogenicity in primary rabbit kidney (PRK); Range is 1-2. Conditions: Oryctolagus cuniculus; read-out: ID50 (the source's name). Type of data set: functional.
The nature of data set [13]: Concentration required to reduce vaccinia virus induced cytogenicity in primary rabbit kidney (PRK); Range is 0.1-0.2. Type of data set: functional. Conditions: Oryctolagus cuniculus; read-out: ID50 (the source's name).
Data set [14] is described as follows: Concentration required to reduce HV2 196 virus induced cytogenicity in primary rabbit kidney (PRK); Range is 1-4. In kind it is functional. Conditions: Oryctolagus cuniculus; read-out: ID50 (the source's name).
Data set [15] is described as follows: Concentration required to reduce HSV-1 KOS virus induced cytogenicity in primary rabbit kidney (PRK); Range is 1-2. Type of data set: functional. Conditions: Oryctolagus cuniculus; read-out: ID50 (the source's name).
The nature of data set [16]: Concentration required to reduce [1,2-H]dUrd incorporation into DNA in primary rabbit kidney (PRK). In kind it is functional. The note with it: Oryctolagus cuniculus; read-out: ID50 (the source's name). A digest of the protocol:
as §1

Data set [17] is described as follows: Concentration required to reduce HSV-1 F virus induced cytogenicity in primary rabbit kidney (PRK); Range is 1-2. In kind it is functional. The note with it: Oryctolagus cuniculus; read-out: ID50 (the source's name).
Data set [18] can be described thus: Concentration required to reduce HSV-2 Lyons virus induced cytogenicity in primary rabbit kidney (PRK); Range is 2-4. In kind it is functional. The note with it: Oryctolagus cuniculus; read-out: ID50 (the source's name).

Values after ≈ are worked out from the molar mass of the structure shown. Some results are limits rather than exact numbers.

IC50, Ratio and MCC data for 3 molecules are collected here from ChEMBL document CHEMBL1121632, “Oxime and dithiolane derivatives of 5-formyl-2'-deoxyuridine and their 5'-phosphates: antiviral effects and thymidylate synthetase inhibition” (J Med Chem, 1980).

For `O=c1[nH]c(=O)n([C@H]2C[C@H](O)[C@@H](CO)O2)cc1C1SCCS1`, the IC50 in [1] is 300 µg/mL (≈ 903 µM); in [2], 100 µg/mL (≈ 301 µM); in [3] it was 200 µg/mL (≈ 602 µM); in data set [4] it was 200 µg/mL (≈ 602 µM); in data set [5], 150 µg/mL (≈ 451 µM); in data set [7], 300 µg/mL (≈ 903 µM). Also, the IC50 was 300 µg/mL (≈ 903 µM) in data set [8], > 400 µg/mL in data set [10] and 100 µg/mL (≈ 301 µM) in [11]. Moreover, in data set [6], the Ratio is 1. Also, the MCC in [9] was > 400 µg/mL.

`O=Cc1cn([C@H]2C[C@H](O)[C@@H](CO)O2)c(=O)[nH]c1=O`: the IC50 in data set [12] came out at 1 µg/mL (≈ 3.9 µM); in [13], 0.1 µg/mL (≈ 0.39 µM); in data set [7], 0.7 µg/mL (≈ 2.73 µM); in data set [14], 1 µg/mL (≈ 3.9 µM); in [15], 1 µg/mL (≈ 3.9 µM); in [16], 0.2 µg/mL (≈ 0.781 µM). Also, the values for the IC50 in [11], in [17] and in data set [18] were 75 µg/mL (≈ 293 µM), 1 µg/mL (≈ 3.9 µM) and 2 µg/mL (≈ 7.81 µM), respectively. Moreover, the Ratio in data set [6] is 375. In data set [9], this molecule displayed an MCC of 4 µg/mL.

Turning to `O=c1[nH]c(=O)n([C@H]2C[C@H](O)[C@@H](CO)O2)cc1/C=N/O`, the IC50 in [1] stood at 0.7 µg/mL (≈ 2.58 µM); in [3], 7 µg/mL (≈ 25.8 µM); in data set [4], 10 µg/mL (≈ 36.9 µM); in data set [5] it was 1 µg/mL (≈ 3.69 µM); in data set [7], 0.7 µg/mL (≈ 2.58 µM); in [8] it was 20 µg/mL (≈ 73.7 µM). The IC50 in [10] is 20 µg/mL (≈ 73.7 µM); in [16], 7.5 µg/mL (≈ 27.7 µM); in data set [11] it was 300 µg/mL (≈ 1110 µM). Further, in [6], the Ratio was 40. In data set [9], this molecule came in with an MCC of 100 µg/mL.
